CHO parental Ca = counter-screen: ATP calcium response change in parental CHO cells; 0.63% of 330,000 active; parental CHO-K1, ATP-induced calcium, Fluo-8 fluorescence; inhibition, % at 5.6 µM; AID 463079;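 active = inhibition above that plate's mean sample inhibition plus 3 SD, cut at about 26% in these data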;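 also: 0% = ATP-challenged DMSO wells and 100% = DMSO wells without ATP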
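Assay system: untransfected parental CHO cell line. Also added: ATP agonist challenge. Dosing: one dose, 5.6 µM nominal. Measured by: Fluo-8 fluorescence. Read-out: % inhibition. Benchmarks: ATP wells versus no-ATP DMSO wells. Repeats: no replicates.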
OX1R antag-1 = OX1R (human) antagonism; OX1R-expressing cells, FRET antagonist read-out; 1.8% of 330,000 active; inhibition, % at 6.6 µM; in the data active = inhibition mostly above about 38%, no sharp cut-off; inactive = mostly below about 40%;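 also: 0% = agonist challenge alone and 100% = reference antagonist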
Target sequence (O43613 whole entry, looked up): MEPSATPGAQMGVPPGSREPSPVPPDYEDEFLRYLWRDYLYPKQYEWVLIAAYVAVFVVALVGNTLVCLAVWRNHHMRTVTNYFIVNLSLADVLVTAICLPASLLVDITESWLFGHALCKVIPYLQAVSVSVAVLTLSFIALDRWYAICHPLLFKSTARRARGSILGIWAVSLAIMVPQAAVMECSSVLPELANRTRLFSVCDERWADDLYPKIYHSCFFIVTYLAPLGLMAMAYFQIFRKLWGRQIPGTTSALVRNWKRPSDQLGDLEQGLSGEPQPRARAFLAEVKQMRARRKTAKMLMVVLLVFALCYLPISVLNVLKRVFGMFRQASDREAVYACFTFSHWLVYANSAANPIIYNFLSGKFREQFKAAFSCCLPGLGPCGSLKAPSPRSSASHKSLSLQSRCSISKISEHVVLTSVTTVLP
TAAR1 antag = human TAAR1 antagonism. CHO RD-HGA16 TAAR1, Fluo-8 calcium fluorescence, antagonist. inhibition, % at 3 µM. Q96RJ0. 1.5% of 360,000 active;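 active = inhibition above a per-plate cutoff, the mean inhibition of test compounds on that plate plus 3 SD, cut at about 49% in these data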;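 also: 0% = DMSO plus EC80 beta-PEA response and 100% = DMSO alone without agonist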
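Assay system: CHO-derived RD-HGA16 cells stably expressing human TAAR1 plus Gα16. Timing: 140 s kinetic read after compound, 140 s after agonist. Technique: kinetic Fluo-8 calcium fluorescence measurement. Measure: % inhibition of agonist calcium response.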
OX1R antag-2 = blocks the human orexin 1 receptor | O43613 | CHO/OX1R cells, Fluo-8 calcium fluorescence, orexin A | inhibition, % at 5 µM | 0.43% of 330,000 active;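 active = inhibition above its plate's threshold, mean inhibition of all tested compounds on the plate plus 3 SD, cut at about 37% in these data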;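 also: 0% = orexin A challenge wells and 100% = SB-334867-A antagonist wells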
GPR7 antag = blocks human GPR7 receptor signaling. P48145. inhibition, % at 4.4 µM. GPR7-expressing cells, fluorescence antagonist assay. AID 1861. 1.1% of 290,000 active; in the data active = inhibition above about 16%, passing the limit was not always enough;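 also: cells stimulated with the agonist NPW; 0% = agonist with vehicle and 100% = vehicle without agonist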
TAAR1 agonist = human TAAR1 agonism. activation, % at 3 µM. AID 624467. CHO RD-HGA16 TAAR1, Fluo-8 calcium fluorescence; vehicle wells 0%, saturating PEA agonist 100%. Q96RJ0. 0.99% of 360,000 active;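 active = activation above the mean activation of all test compounds in the run plus 3 SD, cut at about 38% in these data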
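test system = CHO RD-HGA16 cells carrying human TAAR1 plus Gα16 | schedule = 17-24 h seeding, 75 min 37 °C dye, 30 min RT | compound dosing = 3 µM single concentration | control set = DMSO and PEA EC100 | replicates = n 1 | signal = Fluo-8 fluorescence, 5 s baseline then 140 s kinetic read | measure = percent activation vs PEA EC100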
An asterisk follows results filed as active. Compounds with a hit are over-represented: about 4.6% of the library has one in this group of screens.

Screening CCOC(=O)c1c(C)oc2c1c(C(c1ccccc1)N1CCOCC1)c(O)c1ccccc12 (stereo unspecified) returned CHO parental Ca -24, OX1R antag-1 62*, TAAR1 antag -9, OX1R antag-2 -14, GPR7 antag -20 and TAAR1 agonist 17.
For N#Cc1cccc(NC(=O)COC(=O)c2cccc(N3C(=O)c4ccccc4C3=O)c2)c1 the results were CHO parental Ca -8, OX1R antag-1 26, TAAR1 antag 60*, OX1R antag-2 -5, GPR7 antag 6 and TAAR1 agonist 8.
`O=C(NNS(=O)(=O)c1ccc(F)cc1F)C1Cc2c(ccc3ccccc23)O1` (stereo unspecified) gave CHO parental Ca 42*, OX1R antag-1 27, TAAR1 antag 5, OX1R antag-2 51*, GPR7 antag -13 and TAAR1 agonist 4.
For O=C(CN1C2CCCC1CC(NC(=O)c1ccco1)C2)Nc1ccccc1C(F)(F)F (stereo unspecified) the results were CHO parental Ca -4, OX1R antag-1 51*, TAAR1 antag 5, OX1R antag-2 -3, GPR7 antag -2 and TAAR1 agonist 4.
Screening Cc1ccc(CNc2ncnc3cc(Cl)ccc23)cc1 returned CHO parental Ca 35*, OX1R antag-1 31, TAAR1 antag 16, OX1R antag-2 -16, GPR7 antag 9 and TAAR1 agonist 0.
`N#Cc1ccc(N2CCOCC2)nc1` gave CHO parental Ca -13, OX1R antag-1 0, TAAR1 antag -13, OX1R antag-2 -1, GPR7 antag -17 and TAAR1 agonist 2.
Screening COc1ccc(CC(=O)N2CCN(C(=O)Cc3ccc(OC)c(OC)c3)CC2)cc1OC returned TAAR1 antag -6 and TAAR1 agonist 1.
Screening NC(COCc1ccccc1)c1csc(Nc2ccc(C(=O)c3ccccc3)cc2)n1 (stereo unspecified) returned TAAR1 antag 43 and TAAR1 agonist 50*.
Screening COc1cccc(-c2nc(-c3ccccn3)no2)c1OC returned CHO parental Ca -9, OX1R antag-1 32, TAAR1 antag 1, OX1R antag-2 -20, GPR7 antag 1 and TAAR1 agonist 3.
`Cc1ccccc1NNC(N)=S` gave CHO parental Ca 0, OX1R antag-1 11, TAAR1 antag -23, OX1R antag-2 -10, GPR7 antag 2 and TAAR1 agonist 3.
CC(=O)N(c1ccccc1C)C1CCCC1 was read as CHO parental Ca -12, OX1R antag-1 17, TAAR1 antag -3, OX1R antag-2 -15, GPR7 antag -19 and TAAR1 agonist 1.
`Cc1ccc(NC(=O)Cn2nc(C)c3ccccc3c2=O)cc1F` gave CHO parental Ca -20, OX1R antag-1 27, TAAR1 antag 3, OX1R antag-2 -28, GPR7 antag 19* and TAAR1 agonist 5.
Cc1ccccc1OC(C)C(=O)N1CCN(c2ccccn2)CC1 (stereo unspecified) was read as CHO parental Ca -9, OX1R antag-1 5, TAAR1 antag -13, OX1R antag-2 -7, GPR7 antag -12 and TAAR1 agonist 2.
`CC(C)=CCOc1ccc([C@@H]2COc3c(ccc4c3C=CC(C)(C)O4)C2)c(O)c1` gave CHO parental Ca 3, OX1R antag-1 21, TAAR1 antag 30, OX1R antag-2 8 and TAAR1 agonist 4.
For Cc1cc(C)c(NC(=O)CNC(=O)c2cc(C3CC3)nc3c2cnn3C(C)C)c(C)c1 the results were TAAR1 antag -2 and TAAR1 agonist 5.
For CC(C)N(Cc1nc(-c2ccccc2)no1)C(=O)c1ccc2c(c1)OCO2 the results were CHO parental Ca -12, OX1R antag-1 50*, OX1R antag-2 2 and GPR7 antag -4.
O=c1[nH]cnc2nn(-c3ccccc3)nc12 was read as CHO parental Ca -7, OX1R antag-1 20, TAAR1 antag 1, OX1R antag-2 -25, GPR7 antag 1 and TAAR1 agonist 7.
CCOC(=O)c1ccc(NS(=O)(=O)c2cc(C)ccc2OC)cc1 was read as CHO parental Ca 24*, OX1R antag-1 9, TAAR1 antag 4, OX1R antag-2 -20, GPR7 antag -6 and TAAR1 agonist 7.

Assay outcomes (PubChem BioAssay)
